From ChEMBL document CHEMBL2062435, “Synthesis and in vitro antibacterial activity of gemifloxacin derivatives containing a substituted benzyloxime moiety” (2012)

test system: Enterococcus faecium; test: Antimicrobial activity against Enterococcus faecium 10-5 after 18-24 hrs by two-fold serial dilution method; assay type: functional
Outline: (§1)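 Agar-medium twofold serial dilution against Gram-positive and Gram-negative strains; MIC taken as the lowest compound concentration giving complete inhibition of bacterial growth after incubation at 35 °C for 18-24 h.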

Structure (SMILES)	MIC [µg/mL]
CS(=O)(=O)O.NCC1CN(c2nc3c(cc2F)c(=O)c(C(=O)O)cn3C2CC2)C/C1=N\OCc1ccc2c(c1)OCO2 (racemic)	4

test system: Staphylococcus epidermidis; test: Antimicrobial activity against extended spectrum beta-lactamases-producing methicillin-sensitive Staphylococcus epidermidis 10-11 after 18-24 hrs by two-fold serial dilution method; assay type: functional; outline: as §1

Structure (SMILES)	MIC [µg/mL]
CS(=O)(=O)O.NCC1CN(c2nc3c(cc2F)c(=O)c(C(=O)O)cn3C2CC2)C/C1=N\OCc1ccc2c(c1)OCO2 (racemic)	2

test system: Enterococcus faecalis; test: Antimicrobial activity against Enterococcus faecalis 10-7 after 18-24 hrs by two-fold serial dilution method; assay type: functional; outline: as §1

Structure (SMILES)	MIC [µg/mL]
CS(=O)(=O)O.NCC1CN(c2nc3c(cc2F)c(=O)c(C(=O)O)cn3C2CC2)C/C1=N\OCc1ccc2c(c1)OCO2 (racemic)	1

test system: Escherichia coli; test: Antimicrobial activity against extended spectrum beta-lactamases-producing Escherichia coli 10-3 after 18-24 hrs by two-fold serial dilution method; assay type: functional; outline: as §1

Structure (SMILES)	MIC [µg/mL]
CS(=O)(=O)O.NCC1CN(c2nc3c(cc2F)c(=O)c(C(=O)O)cn3C2CC2)C/C1=N\OCc1ccc2c(c1)OCO2 (racemic)	16

test system: Klebsiella pneumoniae; test: Antimicrobial activity against Klebsiella pneumoniae 10-3 after 18-24 hrs by two-fold serial dilution method; assay type: functional; outline: as §1

Structure (SMILES)	MIC [µg/mL]
CS(=O)(=O)O.NCC1CN(c2nc3c(cc2F)c(=O)c(C(=O)O)cn3C2CC2)C/C1=N\OCc1ccc2c(c1)OCO2 (racemic)	2

test system: Klebsiella pneumoniae; test: Antimicrobial activity against extended spectrum beta-lactamases-producing Klebsiella pneumoniae 10-1 after 18-24 hrs by two-fold serial dilution method; assay type: functional; outline: as §1

Structure (SMILES)	MIC [µg/mL]
CS(=O)(=O)O.NCC1CN(c2nc3c(cc2F)c(=O)c(C(=O)O)cn3C2CC2)C/C1=N\OCc1ccc2c(c1)OCO2 (racemic)	128

test system: Streptococcus pneumoniae; test: Antimicrobial activity against extended spectrum beta-lactamases-producing Streptococcus pneumoniae 10-4 after 18-24 hrs by two-fold serial dilution method; assay type: functional; outline: as §1

Structure (SMILES)	MIC [µg/mL]
CS(=O)(=O)O.NCC1CN(c2nc3c(cc2F)c(=O)c(C(=O)O)cn3C2CC2)C/C1=N\OCc1ccc2c(c1)OCO2 (racemic)	2

test system: Escherichia coli; test: Antimicrobial activity against Escherichia coli 10-1 after 18-24 hrs by two-fold serial dilution method; assay type: functional; outline: as §1

Structure (SMILES)	MIC [µg/mL]
CS(=O)(=O)O.NCC1CN(c2nc3c(cc2F)c(=O)c(C(=O)O)cn3C2CC2)C/C1=N\OCc1ccc2c(c1)OCO2 (racemic)	32

test system: Staphylococcus aureus; test: Antimicrobial activity against Staphylococcus aureus ATCC […] after 18-24 hrs by two-fold serial dilution method; assay type: functional; outline: as §1

Structure (SMILES)	MIC [µg/mL]
CS(=O)(=O)O.NCC1CN(c2nc3c(cc2F)c(=O)c(C(=O)O)cn3C2CC2)C/C1=N\OCc1ccc2c(c1)OCO2 (racemic)	0.06

test system: Staphylococcus epidermidis; test: Antimicrobial activity against extended spectrum beta-lactamases-producing methicillin-resistant Staphylococcus epidermidis 10-10 after 18-24 hrs by two-fold serial dilution method; assay type: functional
Outline: (§2)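 Agar twofold serial dilution MIC against clinical isolates. MIC was taken as the lowest concentration giving complete inhibition of bacterial growth after incubation at 35 °C for 18-24 h.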

Structure (SMILES)	MIC [µg/mL]
CS(=O)(=O)O.NCC1CN(c2nc3c(cc2F)c(=O)c(C(=O)O)cn3C2CC2)C/C1=N\OCc1ccc2c(c1)OCO2 (racemic)	1

test system: Staphylococcus aureus; test: Antimicrobial activity against extended spectrum beta-lactamases-producing methicillin-sensitive Staphylococcus aureus 10-14 after 18-24 hrs by two-fold serial dilution method; assay type: functional; outline: as §1

Structure (SMILES)	MIC [µg/mL]
CS(=O)(=O)O.NCC1CN(c2nc3c(cc2F)c(=O)c(C(=O)O)cn3C2CC2)C/C1=N\OCc1ccc2c(c1)OCO2 (racemic)	0.03

test system: Pseudomonas aeruginosa; test: Antimicrobial activity against Pseudomonas aeruginosa 10-12 after 18-24 hrs by two-fold serial dilution method; assay type: functional; outline: as §1

Structure (SMILES)	MIC [µg/mL]
CS(=O)(=O)O.NCC1CN(c2nc3c(cc2F)c(=O)c(C(=O)O)cn3C2CC2)C/C1=N\OCc1ccc2c(c1)OCO2 (racemic)	0.06

test system: Escherichia coli; test: Antimicrobial activity against Escherichia coli ATCC 25922 after 18-24 hrs by two-fold serial dilution method; assay type: functional; outline: as §1

Structure (SMILES)	MIC [µg/mL]
CS(=O)(=O)O.NCC1CN(c2nc3c(cc2F)c(=O)c(C(=O)O)cn3C2CC2)C/C1=N\OCc1ccc2c(c1)OCO2 (racemic)	0.125

test system: Escherichia coli; test: Antimicrobial activity against extended spectrum beta-lactamases-producing Escherichia coli 10-4 after 18-24 hrs by two-fold serial dilution method; assay type: functional; outline: as §1

Structure (SMILES)	MIC [µg/mL]
CS(=O)(=O)O.NCC1CN(c2nc3c(cc2F)c(=O)c(C(=O)O)cn3C2CC2)C/C1=N\OCc1ccc2c(c1)OCO2 (racemic)	2

test system: Pseudomonas aeruginosa; test: Antimicrobial activity against extended spectrum beta-lactamases-producing Pseudomonas aeruginosa 10-15 after 18-24 hrs by two-fold serial dilution method; assay type: functional; outline: as §1

Structure (SMILES)	MIC [µg/mL]
CS(=O)(=O)O.NCC1CN(c2nc3c(cc2F)c(=O)c(C(=O)O)cn3C2CC2)C/C1=N\OCc1ccc2c(c1)OCO2 (racemic)	4

test system: Pseudomonas aeruginosa; test: Antimicrobial activity against extended spectrum beta-lactamases-producing Pseudomonas aeruginosa 10-5 after 18-24 hrs by two-fold serial dilution method; assay type: functional; outline: as §1

Structure (SMILES)	MIC [µg/mL]
CS(=O)(=O)O.NCC1CN(c2nc3c(cc2F)c(=O)c(C(=O)O)cn3C2CC2)C/C1=N\OCc1ccc2c(c1)OCO2 (racemic)	8

test system: Staphylococcus aureus; test: Antimicrobial activity against extended spectrum beta-lactamases-producing methicillin-sensitive Staphylococcus aureus 10-13 after 18-24 hrs by two-fold serial dilution method; assay type: functional; outline: as §1

Structure (SMILES)	MIC [µg/mL]
CS(=O)(=O)O.NCC1CN(c2nc3c(cc2F)c(=O)c(C(=O)O)cn3C2CC2)C/C1=N\OCc1ccc2c(c1)OCO2 (racemic)	0.5

test system: Staphylococcus epidermidis; test: Antimicrobial activity against extended spectrum beta-lactamases-producing methicillin-resistant Staphylococcus epidermidis 10-13 after 18-24 hrs by two-fold serial dilution method; assay type: functional; outline: as §2

Structure (SMILES)	MIC [µg/mL]
CS(=O)(=O)O.NCC1CN(c2nc3c(cc2F)c(=O)c(C(=O)O)cn3C2CC2)C/C1=N\OCc1ccc2c(c1)OCO2 (racemic)	0.5

test system: Klebsiella pneumoniae; test: Antimicrobial activity against Klebsiella pneumoniae 10-2 after 18-24 hrs by two-fold serial dilution method; assay type: functional; outline: as §1

Structure (SMILES)	MIC [µg/mL]
CS(=O)(=O)O.NCC1CN(c2nc3c(cc2F)c(=O)c(C(=O)O)cn3C2CC2)C/C1=N\OCc1ccc2c(c1)OCO2 (racemic)	2

test system: Enterococcus faecalis; test: Antimicrobial activity against Enterococcus faecalis 10-6 after 18-24 hrs by two-fold serial dilution method; assay type: functional; outline: as §1

Structure (SMILES)	MIC [µg/mL]
CS(=O)(=O)O.NCC1CN(c2nc3c(cc2F)c(=O)c(C(=O)O)cn3C2CC2)C/C1=N\OCc1ccc2c(c1)OCO2 (racemic)	2

test system: Pseudomonas aeruginosa; test: Antimicrobial activity against extended spectrum beta-lactamases-producing Pseudomonas aeruginosa 10-20 after 18-24 hrs by two-fold serial dilution method; assay type: functional; outline: as §1

Structure (SMILES)	MIC [µg/mL]
CS(=O)(=O)O.NCC1CN(c2nc3c(cc2F)c(=O)c(C(=O)O)cn3C2CC2)C/C1=N\OCc1ccc2c(c1)OCO2 (racemic)	0.25

test system: Pseudomonas aeruginosa; test: Antimicrobial activity against extended spectrum beta-lactamases-producing Pseudomonas aeruginosa 10-9 after 18-24 hrs by two-fold serial dilution method; assay type: functional; outline: as §1

Structure (SMILES)	MIC [µg/mL]
CS(=O)(=O)O.NCC1CN(c2nc3c(cc2F)c(=O)c(C(=O)O)cn3C2CC2)C/C1=N\OCc1ccc2c(c1)OCO2 (racemic)	4

test system: Enterococcus faecium; test: Antimicrobial activity against Enterococcus faecium 10-9 after 18-24 hrs by two-fold serial dilution method; assay type: functional; outline: as §1

Structure (SMILES)	MIC [µg/mL]
CS(=O)(=O)O.NCC1CN(c2nc3c(cc2F)c(=O)c(C(=O)O)cn3C2CC2)C/C1=N\OCc1ccc2c(c1)OCO2 (racemic)	4

test system: Enterococcus faecalis; test: Antimicrobial activity against Enterococcus faecalis 10-5 after 18-24 hrs by two-fold serial dilution method; assay type: functional; outline: as §1

Structure (SMILES)	MIC [µg/mL]
CS(=O)(=O)O.NCC1CN(c2nc3c(cc2F)c(=O)c(C(=O)O)cn3C2CC2)C/C1=N\OCc1ccc2c(c1)OCO2 (racemic)	0.5

test system: Klebsiella pneumoniae; test: Antimicrobial activity against Klebsiella pneumoniae 10-4 after 18-24 hrs by two-fold serial dilution method; assay type: functional; outline: as §1

Structure (SMILES)	MIC [µg/mL]
CS(=O)(=O)O.NCC1CN(c2nc3c(cc2F)c(=O)c(C(=O)O)cn3C2CC2)C/C1=N\OCc1ccc2c(c1)OCO2 (racemic)	> 128

test system: Klebsiella pneumoniae; test: Antimicrobial activity against extended spectrum beta-lactamases-producing Klebsiella pneumoniae 10-2 after 18-24 hrs by two-fold serial dilution method; assay type: functional; outline: as §1

Structure (SMILES)	MIC [µg/mL]
CS(=O)(=O)O.NCC1CN(c2nc3c(cc2F)c(=O)c(C(=O)O)cn3C2CC2)C/C1=N\OCc1ccc2c(c1)OCO2 (racemic)	> 128

test system: Streptococcus pneumoniae; test: Antimicrobial activity against extended spectrum beta-lactamases-producing Streptococcus pneumoniae 10-1 after 18-24 hrs by two-fold serial dilution method; assay type: functional; outline: as §1

Structure (SMILES)	MIC [µg/mL]
CS(=O)(=O)O.NCC1CN(c2nc3c(cc2F)c(=O)c(C(=O)O)cn3C2CC2)C/C1=N\OCc1ccc2c(c1)OCO2 (racemic)	1

test system: Escherichia coli; test: Antimicrobial activity against extended spectrum beta-lactamases-producing Escherichia coli 10-2 after 18-24 hrs by two-fold serial dilution method; assay type: functional; outline: as §1

Structure (SMILES)	MIC [µg/mL]
CS(=O)(=O)O.NCC1CN(c2nc3c(cc2F)c(=O)c(C(=O)O)cn3C2CC2)C/C1=N\OCc1ccc2c(c1)OCO2 (racemic)	> 128

test system: Staphylococcus epidermidis; test: Antimicrobial activity against extended spectrum beta-lactamases-producing methicillin-sensitive Staphylococcus epidermidis 10-15 after 18-24 hrs by two-fold serial dilution method; assay type: functional; outline: as §1

Structure (SMILES)	MIC [µg/mL]
CS(=O)(=O)O.NCC1CN(c2nc3c(cc2F)c(=O)c(C(=O)O)cn3C2CC2)C/C1=N\OCc1ccc2c(c1)OCO2 (racemic)	4

test system: Staphylococcus aureus; test: Antimicrobial activity against extended spectrum beta-lactamases-producing methicillin-resistant Staphylococcus aureus 10-15 after 18-24 hrs by two-fold serial dilution method; assay type: functional; outline: as §2

Structure (SMILES)	MIC [µg/mL]
CS(=O)(=O)O.NCC1CN(c2nc3c(cc2F)c(=O)c(C(=O)O)cn3C2CC2)C/C1=N\OCc1ccc2c(c1)OCO2 (racemic)	0.5

test system: Klebsiella pneumoniae; test: Antimicrobial activity against extended spectrum beta-lactamases-producing Klebsiella pneumoniae 10-3 after 18-24 hrs by two-fold serial dilution method; assay type: functional; outline: as §1

Structure (SMILES)	MIC [µg/mL]
CS(=O)(=O)O.NCC1CN(c2nc3c(cc2F)c(=O)c(C(=O)O)cn3C2CC2)C/C1=N\OCc1ccc2c(c1)OCO2 (racemic)	128

test system: Escherichia coli; test: Antimicrobial activity against Escherichia coli 10-3 after 18-24 hrs by two-fold serial dilution method; assay type: functional; outline: as §1

Structure (SMILES)	MIC [µg/mL]
CS(=O)(=O)O.NCC1CN(c2nc3c(cc2F)c(=O)c(C(=O)O)cn3C2CC2)C/C1=N\OCc1ccc2c(c1)OCO2 (racemic)	8

test system: Pseudomonas aeruginosa; test: Antimicrobial activity against extended spectrum beta-lactamases-producing Pseudomonas aeruginosa 10-18 after 18-24 hrs by two-fold serial dilution method; assay type: functional; outline: as §1

Structure (SMILES)	MIC [µg/mL]
CS(=O)(=O)O.NCC1CN(c2nc3c(cc2F)c(=O)c(C(=O)O)cn3C2CC2)C/C1=N\OCc1ccc2c(c1)OCO2 (racemic)	2

test system: Escherichia coli; test: Antimicrobial activity against Escherichia coli 10-2 after 18-24 hrs by two-fold serial dilution method; assay type: functional; outline: as §1

Structure (SMILES)	MIC [µg/mL]
CS(=O)(=O)O.NCC1CN(c2nc3c(cc2F)c(=O)c(C(=O)O)cn3C2CC2)C/C1=N\OCc1ccc2c(c1)OCO2 (racemic)	2

test system: Staphylococcus aureus; test: Antimicrobial activity against extended spectrum beta-lactamases-producing methicillin-resistant Staphylococcus aureus 10-11 after 18-24 hrs by two-fold serial dilution method; assay type: functional; outline: as §2

Structure (SMILES)	MIC [µg/mL]
CS(=O)(=O)O.NCC1CN(c2nc3c(cc2F)c(=O)c(C(=O)O)cn3C2CC2)C/C1=N\OCc1ccc2c(c1)OCO2 (racemic)	1

test system: Staphylococcus epidermidis; test: Antimicrobial activity against extended spectrum beta-lactamases-producing methicillin-sensitive Staphylococcus epidermidis 10-13 after 18-24 hrs by two-fold serial dilution method; assay type: functional; outline: as §1

Structure (SMILES)	MIC [µg/mL]
CS(=O)(=O)O.NCC1CN(c2nc3c(cc2F)c(=O)c(C(=O)O)cn3C2CC2)C/C1=N\OCc1ccc2c(c1)OCO2 (racemic)	1
